Assay results: ChEMBL document CHEMBL1129245, “N-heteroaryl-2-phenyl-3-(benzyloxy)piperidines: a novel class of potent orally active human NK1 antagonists” (J Med Chem, 1996)
Blank lines part the entries; values can stand above or below the compound they belong to.

How the values were obtained:
[1] = VD values expressed in (L/Kg) in Rhesus monkey; type: ADME, organism-based, Macaca mulatta; conditions: in vivo
Outline: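 Rhesus monkeys dosed at 3 mg/kg in propylene glycol, intravenously and orally, with n = 2 per data point. Pharmacokinetic parameters calculated from the plasma concentration data using standard equations. Values given as mean ± SEM.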

[2] = VD values expressed in (L/Kg) in rat; type: ADME, organism-based; conditions: in vivo
Outline: (§1)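 Rats given compound intravenously and orally in solution. Three rats per time point sampled for plasma drug levels. Pharmacokinetic parameters calculated from the plasma concentration–time data using standard equations. Data reported as mean ± SEM.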

Rattus norvegicus [3] = test: Plasma concentration after 3 mg/kg peroral dosing in rat at 8.0 hr in rats; type: ADME, organism-based; set-up: dose 3 mg/kg, route oral; conditions: in vivo, po
[4] = Bioavailability expressed as F% in Rhesus monkey; type: ADME, organism-based, Macaca mulatta; conditions: in vivo
[5] = Bioavailability in rat; type: ADME, organism-based; conditions: in vivo
Rattus norvegicus [6] = test: Plasma concentration of 3 mg/kg iv after 0.25 hr in rats; type: ADME, organism-based; set-up: dose 3 mg/kg, route intravenous; conditions: in vivo; outline: as §1
Rattus norvegicus [7] = test: Plasma concentration of 3 mg/kg iv after 0.5 hr in rats; type: ADME, organism-based; set-up: dose 3 mg/kg, route intravenous; conditions: in vivo; outline: as §1
Rattus norvegicus [8] = test: Plasma concentration of 3 mg/kg iv after 1 hr in rats; type: ADME, organism-based; set-up: dose 3 mg/kg, route intravenous; conditions: in vivo; outline: as §1
Rattus norvegicus [9] = test: Plasma concentration of 3 mg/kg iv after 2 hr in rats; type: ADME, organism-based; set-up: dose 3 mg/kg, route intravenous; conditions: in vivo; outline: as §1
Rattus norvegicus [10] = test: Plasma concentration of 3 mg/kg iv after 3h in rats; type: ADME, organism-based; set-up: dose 3 mg/kg, route intravenous; conditions: in vivo; outline: as §1
Rattus norvegicus [11] = test: Plasma concentration of 3 mg/kg iv after 4 hr in rats; type: ADME, organism-based; set-up: dose 3 mg/kg, route intravenous; conditions: in vivo; outline: as §1
Rattus norvegicus [12] = test: Plasma concentration of 3 mg/kg iv after 5 hr in rats; type: ADME, organism-based; set-up: dose 3 mg/kg, route intravenous; conditions: in vivo; outline: as §1
Rattus norvegicus [13] = test: Plasma concentration of 3 mg/kg iv after 6 hr in rats; type: ADME, organism-based; set-up: dose 3 mg/kg, route intravenous; conditions: in vivo; outline: as §1
Rattus norvegicus [14] = test: Plasma concentration of 3 mg/kg iv after 7 hr in rats; type: ADME, organism-based; set-up: dose 3 mg/kg, route intravenous; conditions: in vivo; outline: as §1
Rattus norvegicus [15] = test: Plasma concentration of 3 mg/kg iv after 8 hr in rats; type: ADME, organism-based; set-up: dose 3 mg/kg, route intravenous; conditions: in vivo; outline: as §1
Rhesus monkey [16] = test: Plasma concentration after 3 mg/kg intravenous dosing in Rhesus monkey at 0.5 hr; type: ADME, organism-based, Macaca mulatta; set-up: dose 3 mg/kg, route intravenous; conditions: in vivo
Outline: (§2)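 Rhesus monkeys dosed at 3 mg/kg in propylene glycol, intravenously and orally, n = 2 per data point. Plasma concentrations given as mean ± SEM, and pharmacokinetic parameters calculated with standard equations.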

Rhesus monkey [17] = test: Plasma concentration after 3 mg/kg intravenous dosing in Rhesus monkey at 1.0 hr; type: ADME, organism-based, Macaca mulatta; set-up: dose 3 mg/kg, route intravenous; conditions: in vivo; outline: as §2
Rhesus monkey [18] = test: Plasma concentration after 3 mg/kg intravenous dosing in Rhesus monkey at 2.0 hr; type: ADME, organism-based, Macaca mulatta; set-up: dose 3 mg/kg, route intravenous; conditions: in vivo; outline: as §2
Rhesus monkey [19] = test: Plasma concentration after 3 mg/kg intravenous dosing in Rhesus monkey at 4.0h; type: ADME, organism-based, Macaca mulatta; set-up: dose 3 mg/kg, route intravenous; conditions: in vivo, 4 h; outline: as §2
Rhesus monkey [20] = test: Plasma concentration after 3 mg/kg intravenous dosing in Rhesus monkey at 6.0 hr; type: ADME, organism-based, Macaca mulatta; set-up: dose 3 mg/kg, route intravenous; conditions: in vivo; outline: as §2
Rhesus monkey [21] = test: Plasma concentration after 3 mg/kg intravenous dosing in Rhesus monkey at 8.0 hr; type: ADME, organism-based, Macaca mulatta; set-up: dose 3 mg/kg, route intravenous; conditions: in vivo; outline: as §2
Rhesus monkey [22] = test: Plasma concentration after 3 mg/kg peroral dosing in Rhesus monkey at 0.167 hr; type: ADME, organism-based, Macaca mulatta; set-up: dose 3 mg/kg, route oral; conditions: in vivo, po; outline: as §2
Rhesus monkey [23] = test: Plasma concentration after 3 mg/kg peroral dosing in Rhesus monkey at 0.5 hr; type: ADME, organism-based, Macaca mulatta; set-up: dose 3 mg/kg, route oral; conditions: in vivo, po; outline: as §2
Rattus norvegicus [24] = test: Plasma concentration after 3 mg/kg peroral dosing in rat at 5.0 hr in rats; type: ADME, organism-based; set-up: dose 3 mg/kg, route oral; conditions: in vivo, po
Rhesus monkey [25] = test: Plasma concentration after 3 mg/kg peroral dosing in Rhesus monkey at 1.0 hr; type: ADME, organism-based, Macaca mulatta; set-up: dose 3 mg/kg, route oral; conditions: in vivo, po; outline: as §2
Rhesus monkey [26] = test: Plasma concentration after 3 mg/kg peroral dosing in Rhesus monkey at 2.0 hr; type: ADME, organism-based, Macaca mulatta; set-up: dose 3 mg/kg, route oral; conditions: in vivo, po; outline: as §2
Rhesus monkey [27] = test: Plasma concentration after 3 mg/kg peroral dosing in Rhesus monkey at 4.0h; type: ADME, organism-based, Macaca mulatta; set-up: dose 3 mg/kg, route oral; conditions: in vivo, po, 4 h; outline: as §2
Rhesus monkey [28] = test: Plasma concentration after 3 mg/kg peroral dosing in Rhesus monkey at 6.0 hr; type: ADME, organism-based, Macaca mulatta; set-up: dose 3 mg/kg, route oral; conditions: in vivo, po; outline: as §2
Rhesus monkey [29] = test: Plasma concentration after 3 mg/kg peroral dosing in Rhesus monkey at 8.0 hr; type: ADME, organism-based, Macaca mulatta; set-up: dose 3 mg/kg, route oral; conditions: in vivo, po; outline: as §2
Rattus norvegicus [30] = test: Plasma concentration after 3 mg/kg peroral dosing in rat at 0.083 hr in rats; type: ADME, organism-based; set-up: dose 3 mg/kg, route oral; conditions: in vivo, po
Rattus norvegicus [31] = test: Plasma concentration after 3 mg/kg peroral dosing in rat at 0.25 hr in rats; type: ADME, organism-based; set-up: dose 3 mg/kg, route oral; conditions: in vivo, po
Rattus norvegicus [32] = test: Plasma concentration after 3 mg/kg peroral dosing in rat at 0.5 hr in rats; type: ADME, organism-based; set-up: dose 3 mg/kg, route oral; conditions: in vivo, po
Rattus norvegicus [33] = test: Plasma concentration after 3 mg/kg peroral dosing in rat at 1.0 hr in rats; type: ADME, organism-based; set-up: dose 3 mg/kg, route oral; conditions: in vivo, po
Rattus norvegicus [34] = test: Plasma concentration after 3 mg/kg peroral dosing in rat at 3.0 hh in rats; type: ADME, organism-based; set-up: dose 3 mg/kg, route oral; conditions: in vivo, po
Rattus norvegicus [35] = test: Plasma concentration after 3 mg/kg peroral dosing in rat at 4.0h in rats; type: ADME, organism-based; set-up: dose 3 mg/kg, route oral; conditions: in vivo, po, 4 h
Rattus norvegicus [36] = test: Plasma concentration after 3 mg/kg peroral dosing in rat at 6.0 hr in rats; type: ADME, organism-based; set-up: dose 3 mg/kg, route oral; conditions: in vivo, po
Rattus norvegicus [37] = test: Plasma concentration after 3 mg/kg peroral dosing in rat at 7.0 hr in rats; type: ADME, organism-based; set-up: dose 3 mg/kg, route oral; conditions: in vivo, po
Oryctolagus cuniculus [38] = species: Oryctolagus cuniculus; test: Displacement of [3H]diltiazem from rabbit skeletal muscle calcium channel; type: tissue-based; conditions: Muscle tissue
Mustela putorius furo = test: Effects on […] and vomiting response in ferrets induced by 10 mg/kg iv dose of cisplatin; type: functional
Outline: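 Ferrets given cisplatin 10 mg/kg iv to induce retching and vomiting. Test compound given iv; response observed over a 4 h period, n = 6-8 per group.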

Substance-P receptor = Substance-P receptor (Homo sapiens, UniProt P25103); test: Displacement of [125 I]-Tyr8 SP from the cloned human Tachykinin receptor 1 expressed in CHO cells; type: cell-based
Substance-P receptor, sequence (P25103 whole entry): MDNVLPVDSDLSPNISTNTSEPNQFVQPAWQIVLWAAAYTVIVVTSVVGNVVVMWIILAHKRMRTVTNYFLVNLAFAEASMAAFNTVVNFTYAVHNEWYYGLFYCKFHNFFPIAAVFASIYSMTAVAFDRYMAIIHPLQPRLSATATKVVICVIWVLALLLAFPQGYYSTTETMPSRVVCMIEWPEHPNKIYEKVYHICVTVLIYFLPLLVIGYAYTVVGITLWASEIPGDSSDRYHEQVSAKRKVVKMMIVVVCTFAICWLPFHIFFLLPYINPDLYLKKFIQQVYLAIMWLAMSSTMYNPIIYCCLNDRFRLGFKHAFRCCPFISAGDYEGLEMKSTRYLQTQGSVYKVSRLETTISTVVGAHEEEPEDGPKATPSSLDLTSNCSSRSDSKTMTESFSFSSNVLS

Cavia porcellus [39] = test: Inhibition of SP induced dermal extravasation in the guinea pig after peroral administration; type: functional; conditions: read-out: ID50 (the source's name)
Outline: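 Guinea pigs were dosed orally, then challenged with intradermal SP 1 h later. Vascular leakage was measured as Evans blue extravasation into the skin. Dose-response was run with 5-12 animals per point, and ID50 is reported in mg/kg po.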

Rattus norvegicus [40] = test: Inhibition of […] of the rat after intravenous administration; type: functional; conditions: read-out: ID50 (the source's name)
Outline: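 Rats given test compound intravenously. Plasma extravasation in the dura mater measured, n = 8-10. ID50 reported in mg/kg iv.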

Rhesus monkey [41] = test: Plasma concentration after 3 mg/kg intravenous dosing in Rhesus monkey at 0.167 hr; type: ADME, organism-based, Macaca mulatta; set-up: dose 3 mg/kg, route intravenous; conditions: in vivo; outline: as §2
Rattus norvegicus [42] = test: Plasma concentration after 3 mg/kg peroral dosing in rat at 2.0 hr in rats; type: ADME, organism-based; set-up: dose 3 mg/kg, route oral; conditions: in vivo, po
Rattus norvegicus [43] = test: Plasma concentration of 3 mg/kg iv after 0.083 hr in rats; conditions: in vivo
[44] = Plasma clearance after intravenous administration dosing (3 mg/kg) in rat
[45] = Plasma clearance after intravenous administration dosing (3 mg/kg) in Rhesus monkey
Oryctolagus cuniculus [46] = species: Oryctolagus cuniculus; test: Displacement of [3H]diltiazem from rabbit skeletal muscle calcium channel at 30 uM; type: tissue-based; conditions: Muscle tissue
Cavia porcellus [47] = test: Inhibition of SP induced dermal guinea pig after peroral administration; type: functional; conditions: read-out: ID50 (the source's name)
Outline: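 Guinea pigs dosed orally with antagonist, then challenged 1 h later with intradermal substance P. Vascular leakage measured as extravasation of Evans blue dye. ID50 (mg/kg po) taken from dose-response data, 5-12 animals per data point.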

- Vd [1]: 0.55 L/kg
- Vd [2]: 6.5 L/kg
- Concentration (Rattus norvegicus [3]): < 5 ng/mL
- bioavailability [4]: 23.7%
- bioavailability [5]: 46%
- Concentration (Rattus norvegicus [6]): 244 ng/mL
- Concentration (Rattus norvegicus [7]): 291 ng/mL
- Concentration (Rattus norvegicus [8]): 203 ng/mL
- Concentration (Rattus norvegicus [9]): 135 ng/mL
- Concentration (Rattus norvegicus [10]): 52 ng/mL
- Concentration (Rattus norvegicus [11]): 30 ng/mL
- Concentration (Rattus norvegicus [12]): 21 ng/mL
- Concentration (Rattus norvegicus [13]): 9 ng/mL
- Concentration (Rattus norvegicus [14]): < 5 ng/mL
- Concentration (Rattus norvegicus [15]): < 5 ng/mL
- Concentration (Rhesus monkey [16]): 5020 ng/mL
- Concentration (Rhesus monkey [17]): 3660 ng/mL
- Concentration (Rhesus monkey [18]): 3080 ng/mL
- Concentration (Rhesus monkey [19]): 1980 ng/mL
- Concentration (Rhesus monkey [20]): 1220 ng/mL
- Concentration (Rhesus monkey [21]): 720 ng/mL
- Concentration (Rhesus monkey [22]): 20 ng/mL
- Concentration (Rhesus monkey [23]): 50 ng/mL
- Concentration (Rattus norvegicus [24]): 25 ng/mL
- Concentration (Rhesus monkey [25]): 80 ng/mL
- Concentration (Rhesus monkey [26]): 150 ng/mL
- Concentration (Rhesus monkey [27]): 520 ng/mL
- Concentration (Rhesus monkey [28]): 580 ng/mL
- Concentration (Rhesus monkey [29]): 500 ng/mL
- Concentration (Rattus norvegicus [30]): 11 ng/mL
- Concentration (Rattus norvegicus [31]): 29 ng/mL
- Concentration (Rattus norvegicus [32]): 70 ng/mL
- Concentration (Rattus norvegicus [33]): 45 ng/mL
- Concentration (Rattus norvegicus [34]): 65 ng/mL
- Concentration (Rattus norvegicus [35]): 41 ng/mL
- Concentration (Rattus norvegicus [36]): 12 ng/mL
- Concentration (Rattus norvegicus [37]): < 5 ng/mL
- Binding affinity (Oryctolagus cuniculus [38]): 12.6 µM
- IC50 (Substance-P receptor): 0.05 nM
- Concentration (Rhesus monkey [41]): 5240 ng/mL
- Concentration (Rattus norvegicus [42]): 94 ng/mL
- Concentration (Rattus norvegicus [43]): 599 ng/mL
- clearance [44]: 73 mL/min/kg
- clearance [45]: 2.4 mL/min/kg
Structure (SMILES): O=c1[nH]nc(CN2CCC[C@H](OCc3cc(C(F)(F)F)cc(C(F)(F)F)c3)[C@@H]2c2ccccc2)[nH]1
- ID90 (Mustela putorius furo): 1 mg/kg
- ED50 (Cavia porcellus [39]): 0.037 mg/kg
- ED50 (Rattus norvegicus [40]): 0.028 mg/kg

- IC50 (Substance-P receptor): 0.9 nM
Structure (SMILES): FC(F)(F)c1cc(CO[C@H]2CCCN(Cc3cnc[nH]3)[C@H]2c2ccccc2)cc(C(F)(F)F)c1

- Binding affinity (Oryctolagus cuniculus [46]): 16%
Structure (SMILES): NC(=O)CN1CCC[C@H](OCc2cc(C(F)(F)F)cc(C(F)(F)F)c2)[C@@H]1c1ccccc1
- ED50 (Cavia porcellus [47]): 0.8 mg/kg
